Screening results as filed in PubChem BioAssay.
Compounds with a hit are over-represented: about 3.6% of the library has one in this group of screens.
PfHsp90 set2: growth inhibition of PfHsp90-expressing yeast, primary screen, antimalarial PfHsp90 inhibitor project, S. cerevisiae, BacTiter-Glo luminescence, single point, set 2; AID 504621, 2011; inhibition, % at 9.4 µM; 310,000 compounds, 0.32% hits; BacTiter-Glo ATP, 48 h; yeast lacking PDR1 and PDR3 efflux regulators;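 active = every replicate shows inhibition above about 80%, whatever the replicate mean, limit read from the data; inconclusive = mean inhibition reaches the set limit but some replicate falls short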;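 also: 0% = DMSO neutral controls and 100% = 20 µM radicicol positive controls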
Beta cell apopt: inhibitors of cytokine-induced beta cell apoptosis, primary screen, luminescence; protection from apoptosis, % (concentration not given with the values); INS-1E cytokine-induced death, ATP luminescence, 48 h; percent of positive-control rescue, neutral wells zero; 300,000 compounds, 0.8% hits;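 active = Every replicate reaches about 75%, or at least half do and their mean reaches it too, limit read from the data; inconclusive = At least half of replicates reach the limit but their mean does not; inactive = Under half of replicates reach the limit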;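 also: 0% = cytokine-treated negative control wells and 100% = positive control rescue; higher means more ATP so stronger rescue from cytokine killing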
SKKanGAS inh: S. pyogenes SKKanGAS growth inhibitors in kanamycin, primary screen, streptokinase expression inhibitor project, SKKanGAS strain, BacTiter-Glo luminescence; 6 h; inhibition, % at 7.5 µM; 300,000 compounds, 1.3% hits;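 active = mean replicate score, as percent of positive control median, at least 50; inconclusive = mean below 50 but one replicate at or above 50; inactive = mean and every replicate below 50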;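 also: strain carries kanamycin resistance gene driven by streptokinase promoter and grows in 40 µg/ml kanamycin; loss of luminescence reflects streptokinase promoter inhibition or plain growth inhibition; 0% = median of DMSO wells and 100% = positive control at its reference dose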
CSC inhib: cancer stem cell viability inhibitors, primary screen, luminescence. 300,000 compounds, 1.1% hits. inhibition, % at 7.5 µM. AID 2717, 2010. cancer stem cell-like cells viability; in the data active = inhibition above about 75%; inconclusive = no clear call, values can overlap the other calls; tested in HMLE shEcad cells
HIF activator: HIF pathway transcriptional activators, primary screen, cell-based, U2OS HRE-luciferase, luminescence. 300,000 compounds, 0.32% hits. U2OS HRE-luciferase reporter; normalized: DMSO 0%, desferrioxamine 100%. AID 1910, 2009. activation, % at 7.5 µM (by protocol);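 active = mean activation of at least 10% of the iron chelator positive control signal, with at least half of replicates also reaching 10%; inconclusive = mean and replicate majority disagree about reaching 10%; inactive = mean and most replicates under 10%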
T cruzi repl: inhibitors of intracellular T. cruzi growth, primary screen, luminescence, NIH3T3 host cells | T. cruzi beta-gal in NIH3T3, 90 h | 300,000 compounds, 1.4% hits | inhibition, % (concentration not given with the values);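 active = mean inhibition across valid replicates above about 55%, limit read from the data; inconclusive = mean below that limit but half or more replicates reach it; inactive = mean below it, under half of replicates reach it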;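 also: signal also drops with host cell toxicity which is not excluded here; 0% = plate median of DMSO wells and 100% = zero luminescence signal; higher percent means less beta-gal luminescence so fewer parasites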
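compound dosing = single 50 nL compound addition per well in DMSO | material = NIH/3T3 host cells with β-galactosidase reporter T. cruzi | input = 5,000 host fibroblasts per well | timing = ≥90 h infection period, 3 h prior cell attachment | read-out basis = percent inhibition of parasite-derived β-gal signal | detection = GalScreen β-gal luminescence, detergent lysis, 60 min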
* hit, by the source's call; u = inconclusive; x = no result shown.

SMILES	PfHsp90 set2	Beta cell apopt	SKKanGAS inh	CSC inhib	HIF activator	T cruzi repl
COc1ccc(-c2cc(=O)n(-c3ccc([N+](=O)[O-])cc3)[nH]2)cc1	48.8	4.9	24.6	126.0*	0.4	4.3
CCOC(=O)c1c(NC(=S)Nc2ccccc2)sc(C)c1C	4.8	-4.2	5.8	1.3	x	4.2
CCCCn1c(NS(=O)(=O)c2ccccc2)c(S(=O)(=O)c2ccc(C)cc2)c2nc3ccccc3nc21	0.2	85.7*	73.0*	36.6	0.2	3.3
Nc1c(C(=O)O)sc2nc3c(cc12)CCCC3	x	-8.3	17.5	-8.9	0.2	-25.4
C/C(N)=C(/C#N)C(=O)CSc1nc2cc(Cl)ccc2c(=O)n1-c1ccc(C)cc1	-23.6	16.8	0.5	x	0.0	18.4
O=C(Nc1ccc(S(=O)(=O)N2CCOCC2)cc1)c1ccc([N+](=O)[O-])cc1Cl	-5.8	3.7	7.0	-5.3	0.6	72.7*
C/C(Cn1nnc([N+](=O)[O-])n1)=N\NC(=O)c1ccc(C)cc1	14.9	6.8	-3.0	-7.3	4.1	48.7
CCCCNC(=O)c1cc(-c2ccc(F)cc2)on1	-10.3	40.0	3.4	27.4	40.5*	20.8
Cc1cc(OCc2cc(C(=O)N3CCN(CC4CC4)CC3)no2)cc(C)c1Cl	20.8	0.5	1.3	31.2	0.3	20.4
CCOC(=O)c1c(NC(=O)c2ccc(C)cc2)sc2c1CC(C)(C)OC2	-9.3	x	-24.2	0.0	0.1	13.3
O=S1(=O)c2ccc(Br)cc2N2CC[C@H](C2)N1Cc1ccc(Cl)cc1	-41.4	x	x	x	x	x
Cc1c(C(=O)C(=O)N2CC=C(c3ccccc3)CC2)c2ccccc2n1C	4.9	-5.9	-5.4	62.2	0.2	-12.5
Cc1cc(C)c(C)c(S(=O)(=O)N2CCC(C(=O)OCC(=O)NC3CCS(=O)(=O)C3)CC2)c1C (centres undefined)	x	-1.1	x	-10.1	x	x
CC(C)(C)OC(=O)C[C@@H]1C/C=C\C[C@@H](CC(=O)N(CCO)Cc2ccccc2)C(=O)N[C@H](C(C)(C)C)COC1=O	2.9	8.1	x	-12.3	x	x
Cc1ccc(-c2cc(C(F)F)nc(N3CCC(C)CC3)n2)cc1	x	x	63.1*	43.7	-0.8	4.4
O=[N+]([O-])c1cccc(-c2cc(-c3cc(Br)ccc3O)[nH]n2)c1	-80.1	x	37.3	97.4*	0.7	9.4
CCOC(=O)c1ccc(N=Nc2c(C)[nH]n(-c3ccccc3)c2=O)cc1	8.9	-15.6	-4.9	-3.3	-0.9	-9.1
CC(C)OCC(O)CN1CCNCC1 (centres undefined)	x	4.4	1.4	-2.8	-0.1	-14.6
CCn1c(NC(=S)Nc2ccccc2)nc2ccccc21	-0.1	x	35.3	12.8	2.1	65.1*
COc1ccc(Cl)cc1NC(=O)CN(C)C(=O)c1cc(C)oc1C	-12.7	-2.7	x	-11.2	x	x
CCN1CCN(c2ccc(S(=O)(=O)N3CCCCC3)cc2NC(=O)c2ccc([N+](=O)[O-])s2)CC1	x	113.3*	-1.5	33.6	-1.1	54.7*
CC1CN(S(=O)(=O)c2cccc(C(=O)NCC3COc4ccccc4O3)c2)CC(C)O1 (centres undefined)	9.4	2.0	x	-10.6	x	x
O=C1C(Cl)=C(N2CCCCC2)C(=O)C(Cl)=C1c1cnc(N2CCCCC2)s1	14.9	x	41.6	x	-0.3	3.4
COc1ccc(S(=O)(=O)NCc2ccc(C(=O)NCc3cccnc3)cc2)cc1	x	3.4	-3.1	37.9	0.7	-7.4
OCCN(CCO)c1ccc(C(c2ccccc2Cl)c2ccc(N(CCO)CCO)cc2Cl)c(Cl)c1	-22.4	-2.6	83.3*	1.9	-0.5	43.8
SMILES	PfHsp90 set2	Beta cell apopt	SKKanGAS inh	CSC inhib	HIF activator	T cruzi repl
CCc1ccc(NC2=NCC(c3ccccc3)S2)cc1 (centres undefined)	x	10.3	94.0*	0.7	5.3	19.9
CCN(CC)CCOc1ccc(/C(=C(/Cl)c2ccccc2)c2ccccc2)cc1	-34.5	33.3	10.3	101.0*	0.0	40.1
O=c1[nH]c2ccccc2c2cn(-c3ccccc3)nc12	29.0	-11.5	-7.4	2.7	5.0	-7.3
COc1cccc(/C=N/NC(=O)C[n+]2ccccc2)c1O	-28.1	-3.0	-4.0	-9.1	-1.3	-36.4
Cc1ccc(C)c(S(=O)(=O)N2CCN(C(=O)CCCc3c[nH]c4ccccc34)CC2)c1	-11.6	2.8	14.8	28.9	-0.7	63.5*
CC(=O)c1c(C)[nH]c(C(=O)OCC(=O)Nc2ccc(Cl)cc2[N+](=O)[O-])c1C	-20.4	112.6*	-12.2	-3.4	0.2	0.6
Oc1ccc(/C=N/Nc2ccnc3cc(Cl)ccc23)c(O)c1	-15.4	21.4	0.1	10.1	1.9	-20.5
CSc1cccc(NC(=O)N2CCCC(CNS(=O)(=O)Cc3ccccc3)C2)c1 (centres undefined)	-3.9	0.4	16.2	-6.9	2.2	-1.8
O=C(/C=C/c1cn(-c2ccccc2)nc1-c1cccc(Cl)c1)N1CCN(c2ccccn2)CC1	-47.3	2.3	39.7	21.3	1.2	73.1*
COc1ccc(CCCC(=O)N/N=C/c2cccc(OC)c2O)cc1C	-4.5	-0.9	75.3*	112.5*	7.3	-13.3
CCOC(=O)C1=C(O)c2ccccc2C(=O)/C1=C\c1ccc(CC)cc1	-3.1	-8.3	81.3*	26.8	-0.1	-31.7
Nc1cc2c(cc1[N+](=O)[O-])-c1ccccc1C2=NO	127.7*	x	x	x	x	x
Cc1ccc(Nc2cc(C)nn2-c2nc(C)cc(=O)[nH]2)cc1	104.8*	98.2*	92.0*	92.7*	216.4*	56.0*
O=C(c1ccccc1)c1ccccc1N1C(=O)C=CC1=O	106.7*	-5.5	-3.5	12.0	-0.6	-21.2
Cc1cccc(CC(=O)NCC(=O)NCc2cc(=O)n(C)c(=O)n2C)c1	3.6	-3.9	-7.8	-9.7	-0.6	-7.3
CC(=O)N(CCC(Cc1ccccc1)c1ccc2c(c1)OCO2)Cc1ccc(Cl)cc1 (centres undefined)	-98.7	-0.3	64.0*	-5.4	-33.9	63.5*
Cc1cc(NC(=O)COC(=O)C2CC(=O)N(c3ccc(Cl)cc3)C2)no1 (centres undefined)	8.2	-2.0	-3.0	-12.0	-0.2	-9.1
O=C(O)CN(c1cccc(C(F)(F)F)c1)S(=O)(=O)c1ccccc1	-1.9	-0.8	4.2	-0.4	-0.7	-17.5
CCCCCCCCCCCCCCCC[N+](C)(C)CCN(Cc1ccc(OC)cc1)c1ncccn1	106.2*	99.7*	x	117.4*	x	x
CC(C)N=C1NN=C(c2ccc(Cl)c(Cl)c2)CS1	-7.8	x	43.6	x	1.8	12.2
Cc1cc(C)cc(NC(=O)CSc2ccc(-c3ccccn3)nn2)c1	-7.2	24.4	-9.2	96.4*	10.4*	34.5
Cc1ccc(NC(=O)/C=C/c2ccc([N+](=O)[O-])s2)c(C)c1	-2.2	106.3*	5.2	106.7*	8.8	42.2
